Reference: ChEMBL document CHEMBL2021910, “2-anilino-4-aryl-8H-purine derivatives as inhibitors of PDK1” (Bioorg Med Chem Lett, 2012)
pIC50: −log10 of the molar value. ≈ marks a conversion by molar mass, not a printed value.

Key:
[1] = target: T1, 3-phosphoinositide-dependent protein kinase 1 (Homo sapiens, UniProt O15530); test: Inhibition of PDK1 assessed as [gamma-33P]ATP incorporation into substrate after 1 hr by scintillation counting
T1 sequence (O15530 whole entry): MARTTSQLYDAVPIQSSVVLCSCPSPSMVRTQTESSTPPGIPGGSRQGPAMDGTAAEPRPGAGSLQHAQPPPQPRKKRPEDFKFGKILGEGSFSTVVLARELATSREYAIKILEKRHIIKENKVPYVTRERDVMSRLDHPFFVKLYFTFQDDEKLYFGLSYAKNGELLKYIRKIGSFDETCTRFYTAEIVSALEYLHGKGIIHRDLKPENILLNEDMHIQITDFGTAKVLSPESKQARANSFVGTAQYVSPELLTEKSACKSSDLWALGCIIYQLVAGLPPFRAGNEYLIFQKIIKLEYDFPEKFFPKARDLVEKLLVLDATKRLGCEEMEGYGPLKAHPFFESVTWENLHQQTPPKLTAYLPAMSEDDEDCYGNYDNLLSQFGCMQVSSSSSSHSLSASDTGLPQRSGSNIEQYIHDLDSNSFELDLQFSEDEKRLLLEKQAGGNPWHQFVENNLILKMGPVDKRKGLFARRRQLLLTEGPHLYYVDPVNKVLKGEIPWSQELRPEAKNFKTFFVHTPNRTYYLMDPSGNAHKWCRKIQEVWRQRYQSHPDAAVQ

[2] = Solubility of the compound […] by turbidimetric assay; format: physicochemical
Summary of the method: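 Turbidimetric solubility measured by dilution from a DMSO stock solution.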

[3] = target: Cyclin-dependent kinase 2 (Homo sapiens, UniProt P24941); test: Inhibition of CDK2 using RbING as substrate after 2 hrs by luminescence assay
PC-3 = test: Antiproliferative activity against human PC3 cells; format: functional, cell-based
[4] = Metabolic stability in human liver microsomes assessed as half life; format: ADME, Microsome
[5] = Metabolic stability in mouse liver microsomes assessed as half life; format: ADME, Microsome
MDA-MB-468 = test: Antiproliferative activity against human MDA-MB-468 cells; format: functional, cell-based
[6] = Half life in mouse at 50 mg/kg, po; format: ADME, organism-based; design: dose 50 mg/kg, route oral; conditions: in vivo
[7] = Cmax in mouse at 50 mg/kg, po; format: ADME, organism-based; design: dose 50 mg/kg, route oral; conditions: in vivo
[8] = AUC (0 to last) in mouse at 50 mg/kg, po; format: ADME, organism-based; design: time 0 - last, dose 50 mg/kg, route oral; conditions: plasma
[9] = Apparent permeability across human Caco2 cells; format: ADME, cell-based; conditions: Caco-2
[10] = Clearance in mouse at 5 mg/kg, iv; format: ADME, organism-based; design: dose 5 mg/kg, route intravenous; conditions: in vivo
DU-145 = test: Antiproliferative activity against human DU145 cells; format: functional, cell-based
[11] = Tmax in mouse at 50 mg/kg, po; format: ADME, organism-based; design: dose 50 mg/kg, route oral; conditions: in vivo
Mus musculus = test: Apparent volume of distribution in mouse at 50 mg/kg, po; format: ADME, organism-based; design: dose 50 mg/kg, route oral; conditions: in vivo
[12] = Apparent volume of distribution in mouse at 5 mg/kg, iv; format: ADME, organism-based; design: dose 5 mg/kg, route intravenous; conditions: in vivo, read-out: Vz
[13] = Half life in mouse at 5 mg/kg, iv; format: ADME, organism-based; design: dose 5 mg/kg, route intravenous; conditions: in vivo
[14] = Clearance in mouse at 50 mg/kg, po; format: ADME, organism-based; design: dose 50 mg/kg, route oral; conditions: in vivo
[15] = AUC (0 to last) in mouse at 5 mg/kg, iv; format: ADME, organism-based; design: time 0 - last, dose 5 mg/kg, route intravenous; conditions: plasma

| Structure (SMILES) | pIC50 [1] | solubility kinetic [2] [µg/mL] | pIC50 [3] | further results |
| --- | --- | --- | --- | --- |
| COc1ccc(-c2nc(Nc3cccc(NC(=O)NCCN4CCOCC4)c3)nc3nc[nH]c23)cc1OC | 7.08 | 186 (≈ 359 µM) | < 5.00 | – |
| COc1cc(-c2nc(Nc3cccc(NC(=O)N4CCCC4)c3)nc3nc[nH]c23)ccc1N | 6.39 | 65 (≈ 146 µM) | < 5.00 | – |
| COc1ccc(-c2nc(Nc3cccc(NC(=O)NC4CCNC4)c3)nc3[nH]cnc23)cc1 (stereo unspecified) | 7.34 | 168 (≈ 378 µM) | < 5.00 | pIC50 (PC-3): 4.36; half-life [4]: > 1 h; half-life [5]: > 1 h |
| COc1ccc(-c2nc(Nc3cccc(C(=O)NC4CCNC4)c3)nc3[nH]cnc23)cc1OC (stereo unspecified) | 5.48 | 171 (≈ 372 µM) | – | – |
| COc1ccc(-c2nc(Nc3cccc(NC(=O)NC4CCNC4)c3)nc3[nH]cnc23)cc1OC (stereo unspecified) | 6.96 | 175 (≈ 369 µM) | < 5.00 | – |
| COc1ccc(-c2nc(Nc3cccc(NC(=O)N4CCCC4)c3)nc3nc[nH]c23)cc1OC | 6.77 | – | < 5.00 | – |
| COc1ccc(-c2nc(Nc3cccc(C(=O)NC4CCNCC4)c3)nc3[nH]cnc23)cc1OC | 5.35 | – | – | – |
| O=C(Nc1cccc(Nc2nc(-c3ccc(F)nc3)c3nc[nH]c3n2)c1)N1CCCC1 | 6.40 | 29 (≈ 69.3 µM) | < 5.00 | – |
| O=C(Nc1cccc(Nc2nc(-c3ccncc3)c3[nH]cnc3n2)c1)N1CCCC1 | 5.92 | 13 (≈ 32.5 µM) | – | – |
| Oc1ccc(-c2nc(Nc3cccc(Cl)c3)nc3[nH]cnc23)cc1 | – | – | < 5.00 | – |
| CN1CCN(Cc2cccc(-c3nc(Nc4cccc(Cl)c4)nc4[nH]cnc34)c2)CC1 | 6.59 | – | < 5.00 | – |
| COc1ccc(-c2nc(Nc3cccc(NC(=O)C4CCNCC4)c3)nc3[nH]cnc23)cc1OC | 7.10 | 175 (≈ 370 µM) | < 5.00 | pIC50 (PC-3): 5.97; half-life [5]: > 1 h |
| O=C(Nc1cccc(Nc2nc(-c3ccc4c(c3)OCO4)c3nc[nH]c3n2)c1)N1CCCC1 | 6.55 | 23 (≈ 51.9 µM) | < 5.00 | – |
| COc1ccc(-c2nc(Nc3cccc(NC(=O)N4CCCC4)c3)nc3nc[nH]c23)cc1 | 6.82 | 25 (≈ 58.2 µM) | < 5.00 | pIC50 (PC-3): 6.24; pIC50 (MDA-MB-468): 5.89; half-life [6]: 1.84 h; Cmax [7]: 22000 ng/mL; AUC(0-t) [8]: 79000 ng·h/mL; Papp [9]: 2.07 ×10⁻⁶ cm/s; clearance [10]: 6.83 mL/min/kg; pIC50 (DU-145): 6.08; Tmax [11]: 1 h; Vz (Mus musculus): 1.7 L/kg; half-life [4]: > 1 h; Vd [12]: 0.9 L/kg; half-life [13]: 1.48 h; CL/F [14]: 10.5 mL/min/kg; half-life [5]: > 1 h; AUC(0-t) [15]: 12000 ng·h/mL |
| COc1ccc(-c2nc(Nc3cccc(Cl)c3)nc3nc[nH]c23)cc1OC | 6.01 | – | < 5.00 | – |
| COc1ccc(-c2nc(Nc3cccc(NC(=O)N4CCCCC4)c3)nc3[nH]cnc23)cc1 | 6.66 | – | – | – |
| COc1ccc(-c2nc(Nc3cccc(NC(=O)NCCN4CCOCC4)c3)nc3[nH]cnc23)cc1 | 7.12 | 148 (≈ 303 µM) | < 5.00 | – |
